According to ChEMBL document CHEMBL4613263, “Optimization of Tetrahydroindazoles as Inhibitors of Human Dihydroorotate Dehydrogenase and Evaluation of Their Activity and In Vitro Metabolic Stability” (J Med Chem, 2020):
≈ marks a conversion by molar mass, not a printed value. Each block holds one compound with its values, some of them ahead of it. Calls of active or inactive are those of the source. The calls are words filed in the database; no cut-off is given here.

Assays:
[1] = Cytotoxicity against human HNDF cells assessed as reduction in cell viability incubated for 72 hrs by SRB assay; format: cell-based
In short: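 Human normal dermal fibroblasts seeded at 15×10^2 per well and left 24 h, then exposed to compound for 72 h with 0.1% DMSO final. Cells fixed with TCA at 4 °C for 1 h, stained with SRB, solubilized in 10 mM Tris and read at 490 nm. Values normalized to DMSO control. Tabulated means come only from experiments where IC50 fell below 10 000 nM.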

[2] = Antiproliferative activity against human ARN8 cells assessed as reduction in cell viability incubated for 72 hrs by SRB assay; format: functional, cell-based
[3] = biological target: T1, Dihydroorotate dehydrogenase (quinone), mitochondrial (Homo sapiens, UniProt Q02127); assay: Inhibition of DHODH in human ARN8 cells assessed as activation of p53-dependent transcription at 0.05 to 10 uM incubated for 16 hrs by CPRG assay; format: cell-based
T1 sequence (Q02127 whole entry): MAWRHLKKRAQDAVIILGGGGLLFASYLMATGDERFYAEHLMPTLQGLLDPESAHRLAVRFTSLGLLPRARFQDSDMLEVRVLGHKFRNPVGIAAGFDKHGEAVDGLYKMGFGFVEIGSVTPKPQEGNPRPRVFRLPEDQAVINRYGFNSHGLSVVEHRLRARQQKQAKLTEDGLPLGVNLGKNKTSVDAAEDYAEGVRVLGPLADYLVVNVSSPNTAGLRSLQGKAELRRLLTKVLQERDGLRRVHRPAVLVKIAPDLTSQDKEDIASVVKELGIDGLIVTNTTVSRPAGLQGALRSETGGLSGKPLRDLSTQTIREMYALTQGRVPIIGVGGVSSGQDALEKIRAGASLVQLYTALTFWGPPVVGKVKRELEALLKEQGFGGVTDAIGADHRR
In short: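 ARN8 cells carrying the RGCΔFos-LacZ p53 reporter seeded at 2×10^4 per well and left 24 h, then treated 16 h (0.1% DMSO final, ±100 µM uridine). Cells washed, lysed and frozen at −20 °C for at least 2 h. β-galactosidase measured with CPRG substrate at pH 7.5, read at 590 nm after 24 h. Result is fold change vs DMSO; mean ± SD of three technical replicates.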

[4] = biological target: T1, Dihydroorotate dehydrogenase (quinone), mitochondrial; assay: Inhibition of recombinant human N-terminal His-tagged DHODH (31 to 395 residues) expressed in Escherichia coli expression system using dihydroorotic acid as substrate by DCIP assay
[5] = Cytotoxicity against human HNDF cells assessed as reduction in cell viability incubated for 72 hrs in presence of 100 uM […], uridine by SRB assay; format: cell-based
In short: (§1)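 Normal dermal fibroblasts seeded at 15×10^2 per well and left 24 h, then treated 72 h in medium with 0.1% DMSO final plus 100 µM uridine. Fixed with TCA, stained with 0.4% SRB, dye dissolved in Tris and read at 490 nm. Growth/viability given as % of DMSO control; mean ± SD of three technical replicates.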

Homo sapiens [6] = species on record: Homo sapiens; assay: Antiproliferative activity against human ARN8 cells assessed as reduction in cell viability at 0.005 to 10 uM incubated for 72 hrs in presence of 100 uM […], uridine by SRB assay; format: functional, cell-based
[7] = Cytotoxicity against human HNDF cells assessed as reduction in cell viability incubated with compound at higher concentration for 72 hrs in presence of 100 uM […], uridine by SRB assay; format: cell-based; in short: as §1
Homo sapiens [8] = species on record: Homo sapiens; assay: Antiproliferative activity against human ARN8 cells assessed as reduction in cell viability incubated with compound at higher concentration for 72 hrs in presence of 100 uM […], uridine by SRB assay; format: functional, cell-based
[9] = Metabolic stability in human liver microsomes assessed as half life at 1 uM incubated for 60 mins by LC-MS/MS analysis; format: ADME, Microsome; details: for half-life at 1 µM: liver microsomes
In short: (§2)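 Compound at 1 µM with 1.0 mg/mL human or mouse liver microsomes in 50 mM potassium phosphate pH 7.4, preincubated 5 min at 37 °C. Started with 1 mM NADPH (or blank buffer). Quenched with cold acetonitrile containing glipizide at 0, 5, 15, 30, 60 min. Parent loss tracked by LC-MS/MS in MRM mode; t½ = 0.693/k from slope of peak-area ratio versus time.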

[10] = Kinetic aqueous solubility of compound in Prima HT solution at pH 7.4 incubated for 4 hrs by UV-spectrophotometry; format: physicochemical; details: read-out: Kinetic_solubility
In short: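 20 mM DMSO stocks diluted 100× into Prima HT buffer at pH 7.4 and shaken 4 h at rt. Samples filtered through 0.22 µm, mixed 1:1 with isopropanol and scanned by UV from 190–400 nm against stock reference standards.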

[11] = Metabolic stability in CD-1 mouse liver microsomes assessed as half life at 1 uM incubated for 60 mins by LC-MS/MS analysis; format: ADME, Microsome; details: for half-life at 1 µM: CD-1, mouse, liver microsomes; in short: as §2
[12] = biological target: T1, Dihydroorotate dehydrogenase (quinone), mitochondrial; assay: Inhibition of recombinant human DHODH using dihydroorotic acid as substrate measured for 68 mins by DCIP based colorimetric assay
[13] = biological target: T1, Dihydroorotate dehydrogenase (quinone), mitochondrial; assay: Inhibition of DHOH in human ARN8 cells assessed as gammaH2AX level at 20 uM incubated for 1 hr in presence of pan-caspase inhibitor, Z-VAD-FMK by Western blot analysis; format: cell-based
In short: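 ARN8 cells treated 24 h at 20 nM, with 20 µM Z-VAD-FMK or vehicle added 4.5 h before harvest. Etoposide arm was 20 µM for 1 h alongside Z-VAD-FMK. Lysates normalized for protein and analysed by western blot for p53, p-Ser15 p53, γ-H2AX, H2AX and cleaved PARP (85 kDa) against stain-free total-protein loading.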

[14] = biological target: DNA topoisomerase 2-alpha (Homo sapiens) (UniProt P11388); details: 20 uM
Chain of DNA topoisomerase 2-alpha (Homo sapiens) (P11388 whole entry): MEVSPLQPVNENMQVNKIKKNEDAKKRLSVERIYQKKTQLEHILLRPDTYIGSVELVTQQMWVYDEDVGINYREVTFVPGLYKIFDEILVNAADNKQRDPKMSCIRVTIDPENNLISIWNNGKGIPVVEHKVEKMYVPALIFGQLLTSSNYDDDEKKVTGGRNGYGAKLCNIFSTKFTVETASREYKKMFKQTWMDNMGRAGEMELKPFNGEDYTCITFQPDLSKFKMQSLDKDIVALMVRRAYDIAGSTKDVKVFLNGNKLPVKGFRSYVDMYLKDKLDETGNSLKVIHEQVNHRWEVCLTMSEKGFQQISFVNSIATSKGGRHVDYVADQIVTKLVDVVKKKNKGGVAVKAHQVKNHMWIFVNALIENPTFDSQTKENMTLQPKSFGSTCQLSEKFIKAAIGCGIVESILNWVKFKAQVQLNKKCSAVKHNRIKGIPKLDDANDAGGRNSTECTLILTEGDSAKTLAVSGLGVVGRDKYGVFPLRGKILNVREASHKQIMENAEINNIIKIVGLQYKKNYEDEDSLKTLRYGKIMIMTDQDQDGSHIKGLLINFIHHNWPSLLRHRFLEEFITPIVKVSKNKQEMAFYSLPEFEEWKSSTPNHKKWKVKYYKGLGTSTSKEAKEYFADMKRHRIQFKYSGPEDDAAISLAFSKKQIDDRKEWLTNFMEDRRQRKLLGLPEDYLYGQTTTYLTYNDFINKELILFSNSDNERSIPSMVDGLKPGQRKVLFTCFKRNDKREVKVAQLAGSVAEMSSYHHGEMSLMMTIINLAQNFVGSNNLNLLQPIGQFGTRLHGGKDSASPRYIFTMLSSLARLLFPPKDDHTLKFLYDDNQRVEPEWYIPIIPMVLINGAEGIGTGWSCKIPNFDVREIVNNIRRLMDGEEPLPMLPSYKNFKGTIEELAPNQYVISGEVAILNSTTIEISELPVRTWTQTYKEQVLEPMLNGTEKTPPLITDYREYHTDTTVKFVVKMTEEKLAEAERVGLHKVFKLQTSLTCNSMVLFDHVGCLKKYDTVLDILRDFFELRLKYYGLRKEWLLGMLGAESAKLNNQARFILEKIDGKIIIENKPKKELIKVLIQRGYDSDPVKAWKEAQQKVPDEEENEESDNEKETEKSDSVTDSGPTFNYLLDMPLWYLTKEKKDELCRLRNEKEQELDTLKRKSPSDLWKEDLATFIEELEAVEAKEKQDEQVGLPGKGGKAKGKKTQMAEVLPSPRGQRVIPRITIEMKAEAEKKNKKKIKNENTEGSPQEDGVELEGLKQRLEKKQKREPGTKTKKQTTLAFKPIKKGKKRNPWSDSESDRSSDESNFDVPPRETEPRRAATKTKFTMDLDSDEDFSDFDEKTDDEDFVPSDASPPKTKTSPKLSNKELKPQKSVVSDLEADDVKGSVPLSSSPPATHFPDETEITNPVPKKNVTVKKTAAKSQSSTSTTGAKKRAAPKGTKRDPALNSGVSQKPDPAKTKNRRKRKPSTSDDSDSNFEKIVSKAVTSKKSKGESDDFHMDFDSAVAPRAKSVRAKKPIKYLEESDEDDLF

[15] = biological target: DNA topoisomerase 2-alpha (Homo sapiens) (UniProt P11388); details: 20 uM; remark: listed apart in the source
[16] = biological target: DNA topoisomerase 2-alpha (Homo sapiens) (UniProt P11388); details: 20 uM; remark: listed apart in the source
[17] = biological target: DNA topoisomerase 2-alpha (Homo sapiens) (UniProt P11388); details: 20 uM; remark: listed apart in the source
[18] = biological target: DNA topoisomerase 2-alpha (Homo sapiens) (UniProt P11388); details: 20 uM; remark: listed apart in the source
[19] = biological target: DNA topoisomerase 2-alpha (Homo sapiens) (UniProt P11388); details: 20 uM; remark: listed apart in the source
[20] = Drug metabolism in CD-1 mouse liver microsomes assessed as hydroxylation-mediated M1 metabolite with m/z as 397.1 formation by measuring retention time at 10 uM incubated for 60 mins by LC-MS/MS analysis; format: ADME, Microsome; details: 1 h
In short: (§3)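 10 µM compound in 100 mM phosphate pH 7.4 with pooled female CD-1 mouse liver microsomes and NADPH, at 37 °C for 0, 10, 20, 40 and 60 min. Stopped with equal-volume cold acetonitrile, then centrifuged, dried and reconstituted. Metabolites and parent resolved on C18 UHPLC with ion-trap MS. Each peak reported as % of total (metabolite + parent) area.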

[21] = Drug metabolism in CD-1 mouse liver microsomes assessed as disappearance of parent compound by measuring parent compound retention time at 10 uM incubated for 60 mins by LC-MS/MS analysis; format: ADME, Microsome; details: 1 h; in short: as §3
[22] = Drug metabolism in CD-1 mouse liver microsomes assessed as hydroxylation-mediated M2 metabolite with m/z as 397.1 formation by measuring retention time at 10 uM incubated for 60 mins by LC-MS/MS analysis; format: ADME, Microsome; details: 1 h; in short: as §3
[23] = Homo sapiens, 72 h, read-out: IC50
[24] = Homo sapiens, ARN8, 72 h, read-out: IC50

Structure (SMILES): O=C(N[C@H]1CCCc2c1cnn2-c1ccccc1F)c1noc2c1CCCC2
IC50 [1]: Not Active
IC50 [2]: Not Active

inhibition [3]: inactive
IC50 [4]: 6500 nM
Structure (SMILES): O=C(N[C@H]1CCCc2c1cnn2-c1ccccc1F)c1onc2c1CCCC2
IC50 [1]: Not Active
IC50 [2]: Not Active

Structure (SMILES): Cc1ccccc1-n1ncc2c1CCCC2NC(=O)c1noc2c1CCCC2 (racemic)
IC50 [1, 23]: 8600 nM
Activity [5]: Toxic
Activity (Homo sapiens [6]): inactive
Activity [7]: Non-Toxic
IC50 [2, 24]: 15 nM
inhibition (Homo sapiens [8]): Active

Structure (SMILES): Cc1cccc(-n2ncc3c2CCCC3NC(=O)c2noc3c2CCCC3)c1 (racemic)
IC50 [1, 23]: 8000 nM
IC50 [2, 24]: 170 nM

Structure (SMILES): O=C(N[C@@H]1CCCc2c1cnn2-c1ccccc1F)c1ncccn1
IC50 [1]: Not Active
IC50 [2]: Not Active

Stability ([9]; microsomes, 1 h, 1 µM): Stable
solubility kinetic at 4 h [10]: < 5 µM
half-life at 1 µM [11]: 54 min
Structure (SMILES): O=C(N[C@@H]1CCCc2c1cnn2-c1ccccc1F)c1cc(C(F)(F)F)ccn1
IC50 [1, 23]: > 10000 nM
Activity [5]: Toxic
Activity (Homo sapiens [6]): inactive
IC50 [2, 24]: 110 nM

Structure (SMILES): O=C(NC1CCCc2c1cnn2-c1ccccc1)c1noc2c1CCCC2 (racemic)
IC50 [1, 23]: 7000 nM
IC50 [2, 24]: 430 nM

Structure (SMILES): O=C(N[C@@H]1CCCc2c1cnn2-c1ccccc1F)c1ncc2ccccn12
IC50 [1, 23]: 9400 nM
IC50 [2, 24]: 38 nM

IC50 [12]: > 10000 nM
Structure (SMILES): COC(=O)c1ccc(C(=O)NC2CCCc3c2cnn3-c2ccccc2F)nc1 (racemic)

half-life at 1 µM [9]: > 60 min
solubility kinetic at 4 h [10]: 110 µM (≈ 41.3 µg/mL)
Stability ([11]; mouse, microsomes, 1 h, 1 µM): Stable
Structure (SMILES): Cc1c(-c2ccc(-c3ccccc3F)cc2)nc2ccc(F)cc2c1C(=O)O [BREQUINAR]
IC50 [1, 23]: > 10000 nM
IC50 [2, 24]: 400 nM

Structure (SMILES): Cc1cccc(-n2ncc3c2CCCC3NC(=O)c2noc3c2CCCC3)c1C (racemic)
IC50 [1, 23]: 7700 nM
Activity [5]: Toxic
Activity (Homo sapiens [6]): inactive
Activity [7]: Non-Toxic
IC50 [2, 24]: 23 nM
inhibition (Homo sapiens [8]): Active

Structure (SMILES): Cc1ccc(F)c(-n2ncc3c2CCC[C@H]3NC(=O)c2onc3c2CCCC3)c1
IC50 [1, 23]: 6700 nM
IC50 [2, 24]: 200 nM

Structure (SMILES): O=C(NC1CCCc2c1cnn2-c1ccccc1F)c1ccccn1 (racemic)
IC50 [1, 23]: > 10000 nM
IC50 [2, 24]: 5400 nM

half-life at 1 µM [9]: 23 min
solubility kinetic at 4 h [10]: 10 µM (≈ 3.76 µg/mL)
half-life at 1 µM [11]: 6 min
Structure (SMILES): Cc1ccccc1-n1ncc2c1CCC[C@H]2NC(=O)c1noc2c1CCCC2
IC50 [1, 23]: > 10000 nM
Activity [7]: Non-Toxic
IC50 [2, 24]: 14 nM
inhibition (Homo sapiens [8]): Active

Structure (SMILES): O=C(N[C@@H]1CCCc2c1cnn2-c1ccccc1F)c1noc2c1CCCC2
IC50 [1, 23]: 10000 nM
Activity (Homo sapiens [6]): inactive
IC50 [2, 24]: 80 nM

inhibition [13]: Active
inhibition [14]: Active
inhibition [15]: Active
inhibition [16]: Active
inhibition [17]: Active
inhibition [18]: Active
inhibition [19]: Active
Structure (SMILES): COc1cc([C@@H]2c3cc4c(cc3[C@@H](O[C@@H]3O[C@@H]5CO[C@@H](C)O[C@H]5[C@H](O)[C@H]3O)[C@H]3COC(=O)[C@H]23)OCO4)cc(OC)c1O

Structure (SMILES): O=C(NC1CCCc2c1cnn2-c1ccccc1F)c1ccccc1 (racemic)
IC50 [1]: Not Active
IC50 [2]: Not Active

half-life at 1 µM [9]: > 60 min
solubility kinetic at 4 h [10]: 110 µM (≈ 38.1 µg/mL)
half-life at 1 µM [11]: 10 min
Structure (SMILES): Cc1ccnc(C(=O)N[C@@H]2CCCc3c2cnn3-c2ccccc2C)c1
IC50 [1, 23]: > 10000 nM
Activity [5]: Toxic
Activity (Homo sapiens [6]): inactive
IC50 [2, 24]: 62 nM

Structure (SMILES): Cc1ccccc1-n1ncc2c1CCC[C@H]2NC(=O)c1onc2c1CCCC2
IC50 [1, 23]: > 10000 nM
IC50 [2, 24]: 73 nM

Structure (SMILES): O=C(NC1CCCc2c1cnn2-c1ccccc1F)c1onc2c1CCCC2 (racemic)
IC50 [1, 23]: 8900 nM
IC50 [2, 24]: 220 nM

Structure (SMILES): O=C(N[C@H]1CCCc2c1cnn2-c1ccccc1F)c1ccccn1
IC50 [1]: Not Active
IC50 [2]: Not Active

half-life at 1 µM [9]: > 60 min
half-life at 1 µM [11]: 1 min
Structure (SMILES): O=C(N[C@@H]1CCCc2c1cnn2-c1ccccc1F)c1ccccn1
IC50 [1, 23]: > 10000 nM
IC50 [2, 24]: 930 nM

half-life at 1 µM [9]: 85 min
Retention_time [20]: 4.1 min
solubility kinetic at 4 h [10]: 15 µM (≈ 5.71 µg/mL)
inhibition [3]: Active
Retention_time [21]: 5.3 min
half-life at 1 µM [11]: 8 min
Retention_time [22]: 4.3 min
Structure (SMILES): O=C(N[C@@H]1CCCc2c1cnn2-c1ccccc1F)c1onc2c1CCCC2
IC50 [1, 23]: > 10000 nM
IC50 [2, 24]: 160 nM
